# Test results as given in ChEMBL document CHEMBL3102749, “Antiprotozoal activity of dicationic 3,5-diphenylisoxazoles, their prodrugs and aza-analogues” (Bioorg Med Chem, 2014).
# Active and inactive are the calls of the source. No cut-off for these calls is given here.
# Tests used:
# [1] = tested on: Trypanosoma brucei rhodesiense; assay: Trypanocidal activity against bloodstream form of Trypanosoma brucei rhodesiense STIB900 infected in NMRI mouse assessed as mean survival days at 100 mg/kg, po qd administered for 4 days; format: functional
# Summary of the method: (§1)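 Mice infected with T. b. rhodesiense STIB900 (acute model) dosed once daily for 4 consecutive days, ip (diamidines) or oral (prodrugs). Cure means survival to 60 days post infection without parasitemia relapse. Mean survival days post infection are averaged over all mice, with cured mice counted as >60 days.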
# [2] = tested on: Trypanosoma brucei rhodesiense; assay: Trypanocidal activity against bloodstream form of Trypanosoma brucei rhodesiense STIB900 infected in NMRI mouse assessed as mean survival days at 20 mg/kg, ip qd administered for 4 days; format: functional; conditions: route intraperitoneal; summary of the method: as §1
# [3] = tested on: Trypanosoma brucei rhodesiense; assay: Trypanocidal activity against bloodstream form of Trypanosoma brucei rhodesiense STIB900 infected in NMRI mouse assessed as decrease in parasitemia at 20 mg/kg, ip qd administered for 4 days measured once per week until 60 days by microscopic analysis; format: functional, organism-based; set-up: dose 20 mg/kg
# Summary of the method: (§2)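 Mice infected with T. b. rhodesiense STIB900 received one dose daily for 4 consecutive days, 4 mice per group. Diamidines were given intraperitoneally and prodrugs orally. The primary endpoint was cures per group: a mouse counted as cured if it survived 60 days post-infection without parasitemia relapse.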
# [4] = tested on: Trypanosoma brucei rhodesiense; assay: Trypanocidal activity against bloodstream form of Trypanosoma brucei rhodesiense STIB900 infected in NMRI mouse assessed as mean survival days at 5 mg/kg, ip qd administered for 4 days; format: functional; summary of the method: as §1
# [5] = tested on: Trypanosoma brucei rhodesiense; assay: Trypanocidal activity against bloodstream form of Trypanosoma brucei rhodesiense STIB900 infected in NMRI mouse assessed as mean parasitemia relapse day at 5 mg/kg, ip qd administered for 4 days; format: functional; conditions: route intraperitoneal
# Summary of the method: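 Mice infected with STIB900 received 4 consecutive daily intraperitoneal doses, 4 mice per group. The secondary endpoint was mean relapse day post-infection, which separates weaker compounds; mice surviving 60 days without parasitemia relapse were scored as cured.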
# [6] = tested on: Trypanosoma brucei rhodesiense; assay: Trypanocidal activity against bloodstream form of Trypanosoma brucei rhodesiense STIB900 infected in NMRI mouse assessed as decrease in parasitemia at 5 mg/kg, ip qd administered for 4 days measured once per week until 60 days by microscopic analysis; format: functional, organism-based; set-up: dose 5 mg/kg; summary of the method: as §2
SMILES,MSD [2],Activity [3],MSD ([4]; route intraperitoneal),further results
Cl.Cl.N/C(=N\O)c1ccc(-c2cc(-c3cccc(/C(N)=N/O)c3)on2)cc1,–,–,–,MSD [1]: >43.5 days
COc1ccc(C(=N)N)cc1-c1cc(-c2ccc(C(=N)N)cc2)no1.Cl.Cl,>60 days,Active,>60 days,–
Cl.Cl.N=C(N)c1ccc(-c2cc(-c3cccc(C(=N)N)c3)on2)cc1,>51.25 days,–,>49.25 days,–
Cl.Cl.Cl.N=C(N)c1cccc(-c2cc(-c3ccc(C(=N)N)cc3Cl)on2)c1,>60 days,Active,–,Time [5]: 16 days; MSD [4]: inactive
COc1ccc(C(=N)N)cc1-c1cc(-c2ccc(C(=N)N)cc2)on1.Cl.Cl,>60 days,Active,>60 days,–
Cl.Cl.N=C(N)c1cccc(-c2cc(-c3cccc(C(=N)N)c3)on2)c1,>58 days,–,21.75 days,Activity [6]: inactive
COc1cc(C(=N)N)ccc1-c1cc(-c2ccc(C(=N)N)cc2)no1.Cl.Cl,>50.25 days,–,>48.75 days,–
Cl.Cl.N/C(=N\O)c1ccc(-c2cc(-c3ccc(/C(N)=N/O)cc3)on2)cc1,–,–,–,MSD [1]: >40.5 days
Cl.Cl.N=C(N)c1ccc(-c2cc(-c3cccc(C(=N)N)c3)no2)cc1,>29.25 days,inactive,–,–
